Here are results for five compounds from publication PMC4943881 (Biochemistry, 2015).

Experiment [1] has as its target T1, 0P-ERK2 (inactive ERK2) (Rattus norvegicus, UniProt P63086). Put plainly: NMR. It counts as binding. Particulars: estimated, slow/intermediate exchange prevented accurate determination. Put shortly:
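Unphosphorylated ERK2 from E. coli BL21(DE3), ILV-methyl-labeled in a protonated background, ~0.26 mM in 50 mM Tris pH 7.4, 150 mM NaCl, 5 mM MgSO4, 0.1 mM EDTA, 5 mM DTT, 99% D2O, 2.5% glycerol. AMP-PNP titrated at 0, 0.1, 0.2, 0.3, 1.0, 2.1, 4.2 mM; 5 h 2D TROSY-HMQC per point, 25 °C, 800 MHz; combined methyl CSP (1H, 0.25×13C).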

For experiment [2], the target named is T2, 2P-ERK2 (active ERK2) (Rattus norvegicus, UniProt P63086). In words: NMR. It counts as binding. Particulars: estimated, slow/intermediate exchange prevented accurate determination.
A further experiment deals with 2P-p38α. Particulars: cited from earlier work.
The subject of experiment [3] is Tyr-185 phosphorylated (pY) ERK2. The note with it: formation of the ternary MBP-bound complex of pY ERK2; cited from earlier work.
The next experiment concerns the target 0P-p38α. Particulars: read-out: binding affinity of ATP; cited from earlier work.
Experiment [4] has as its target T1, 0P-ERK2 (inactive ERK2). In words: NMR. It counts as binding.
For experiment [5], the target named is T2, 2P-ERK2 (active ERK2). In words: NMR. It counts as binding.
Experiment [6] concerns the target Elk1F peptide DEF-site peptide (Homo sapiens) (UniProt P19419). The note with it: cited from earlier work.
In experiment [7] the target is 0P-ERK2 mutant that was binding competent only at the DEJL-site. Particulars: full-length Elk1 protein and 0P-ERK2 mutant binding competent only at the DEJL-site; cited from earlier work.

Where two headings read alike, the source gives them in different places. Where a SMILES comes first, the peptide text is derived from it. A value given as a limit tells only on which side of the number the result lay.

Consider `Nc1ncnc2c1ncn2[C@@H]1O[C@H](COP(=O)(O)OP(=O)(O)NP(=O)(O)O)[C@@H](O)[C@H]1O` [AMP-PNP, adenosine 5′-(β,γ-imido)triphosphate], for which the Kd on 0P-ERK2 (inactive ERK2) [1] and at 2P-ERK2 (active ERK2) [2] was 200 to 500 µM in each case.

`Nc1ncnc2c1ncn2[C@@H]1O[C@H](COP(=O)(O)OP(=O)(O)OP(=O)(O)O)[C@@H](O)[C@H]1O` [ATP]: the “increase in the binding affinity of ATP upon phosphorylation” value in the experiment with 2P-p38α (2P-p38α versus 0P-p38α) was over 30 fold. The Kd on 2P-p38α (read-out: binding affinity of ATP, 2P-p38α) was 430 µM; at 0P-p38α, over 15000 µM. Further, in experiment [3], the “koff, ATP” value is 0.5 s⁻¹.

For `CC(C)C[C@H](NC(=O)[C@H](CO)NC(=O)[C@@H]1CCCN1C(=O)[C@H](CO)NC(=O)[C@H](CC(C)C)NC(=O)[C@@H]1CCCN1C(=O)[C@H](CC(C)C)NC(=O)[C@H](CCC(=O)O)NC(=O)[C@H](CC(C)C)NC(=O)[C@H](CC(=O)O)NC(=O)[C@H](CCCNC(=N)N)NC(=O)[C@@H]1CCCN1C(=O)[C@H](CCCCN)NC(=O)[C@H](CCCNC(=N)N)NC(=O)CNC(=O)[C@H](CCCCN)NC(=O)[C@@H](N)CCC(N)=O)C(=O)O` [Elk1D] (H-QKGRKPRDLELPLSPSL-OH), the Kd turned out to be 10 ± 1 µM on 0P-ERK2 (inactive ERK2) [4] and 30 ± 3 µM on 2P-ERK2 (active ERK2) [5].

As to ERK2 (2P-ERK2) (from UniProt P63086), the Kd in experiment [6] is 8 µM.

On to “full-length Elk1 protein: full-length transcription factor Elk1, a substrate of ERK2”, for which, in [7], the Kd is 5 µM.
